Assay results: ChEMBL document CHEMBL4689842, “EUbOPEN Chemogenomics Library wave 1” (2021)
Several values for one entry are separate records, joined by “and”; a condition that tells them apart may be missing. Equal values may be shown once.

System: U2OS
Experiment: Multiplex assay against U2OS
Type: toxicity, cell-based
Conditions: human
Summary of the method: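 Cells were classed with CellPathfinder machine-learning gating, first as Hoechst high-intensity objects or normal cells, then (normal cells) as healthy, pyknosed or fragmented nuclei, and finally (pyknosed cells) as mitotic or apoptotic. Staining of live cells at seeding used Hoechst33342, BioTracker Green Microtubule Cytoskeleton Dye, MitoTracker Red and Annexin V Alexa Fluor 680, with imaging on a CQ1 microscope at 37°C and 5% CO2 after compound addition. Tubulin, mitochondrial-mass and membrane-permeability phenotypes are per cents of healthy-nucleus cells.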

[1] = 12 h, 1 µM, compound concentration 1 uM, replicate 1
[2] = 12 h, 1 µM, compound concentration 1 uM, replicate 2
[3] = 24 h, 1 µM, compound concentration 1 uM, replicate 1
[4] = 24 h, 1 µM, compound concentration 1 uM, replicate 2
[5] = 12 h, 10 µM, compound concentration 10 uM, replicate 1
[6] = 12 h, 10 µM, compound concentration 10 uM, replicate 2
[7] = 24 h, 10 µM, compound concentration 10 uM, replicate 1
[8] = 24 h, 10 µM, compound concentration 10 uM, replicate 2
[9] = 48 h, 1 µM, compound concentration 1 uM, replicate 1
[10] = 48 h, 1 µM, compound concentration 1 uM, replicate 2
[11] = 48 h, 10 µM, compound concentration 10 uM, replicate 1
[12] = 48 h, 10 µM, compound concentration 10 uM, replicate 2

## Cc1cc(C)c(-n2ccn3nc(-c4cccnc4)cc23)cc1NC(=O)c1cc(C#N)cc(S(F)(F)(F)(F)F)c1 [BAY-826]
[1]
  Population Apoptotic (%): 68% and 80%
  Population Fragmented Nuclei (%): 11% and 8%
  Population Healthy Nuclei (%): 75% and 87%
  Population Hoechst High Intensity Objects (%): 4%
  Population Membrane Permeable-Phenotype (%): 45% and 44%
  Population Mitochondria Different-Phenotype (%): 41% and 26%
  Population Mitotic Cells (%): 31% and 20%
  Population Normal (%): 95%
  Population Pyknosed Nuclei (%): 13% and 5%
  Population Tubulin-Different-Phenotype (%): 99% and 93%
  Total Cell Count: 168 and 105
[2]
  Population Apoptotic (%): 75% and 78%
  Population Fragmented Nuclei (%): 13% and 15%
  Population Healthy Nuclei (%): 81% and 69%
  Population Hoechst High Intensity Objects (%): 11% and 12%
  Population Membrane Permeable-Phenotype (%): 36% and 35%
  Population Mitochondria Different-Phenotype (%): 27% and 79%
  Population Mitotic Cells (%): 25% and 21%
  Population Normal (%): 88% and 87%
  Population Pyknosed Nuclei (%): 15%
  Population Tubulin-Different-Phenotype (%): 68% and 100%
  Total Cell Count: 85
[3]
  Population Apoptotic (%): 50% and 85%
  Population Fragmented Nuclei (%): 9%
  Population Healthy Nuclei (%): 82% and 53%
  Population Hoechst High Intensity Objects (%): 5%
  Population Membrane Permeable-Phenotype (%): 36% and 51%
  Population Mitochondria Different-Phenotype (%): 44% and 78%
  Population Normal (%): 94%
  Population Tubulin-Different-Phenotype (%): 63%
  Total Cell Count: 134 and 155
[4]
  Population Apoptotic (%): 80% and 70%
  Population Fragmented Nuclei (%): 19% and 10%
  Population Healthy Nuclei (%): 50% and 78%
  Population Hoechst High Intensity Objects (%): 13% and 9%
  Population Membrane Permeable-Phenotype (%): 56% and 28%
  Population Mitotic Cells (%): 19% and 30%
  Population Normal (%): 87% and 90%
  Population Pyknosed Nuclei (%): 29% and 11%
  Population Tubulin-Different-Phenotype (%): 100% and 48%
  Total Cell Count: 100 and 98

## Cl.O=C(O)c1cc(-c2ccc(C3CCNCC3)cc2)c2ccc(-c3ccc(C(F)(F)F)cc3)cc2c1
[1]
  Population Apoptotic (%): 25%
  Population Fragmented Nuclei (%): 16%
  Population Healthy Nuclei (%): 67%
  Population Hoechst High Intensity Objects (%): 7%
  Population Membrane Permeable-Phenotype (%): 8%
  Population Mitochondria Different-Phenotype (%): 9%
  Population Mitotic Cells (%): 74%
  Population Normal (%): 92%
  Population Pyknosed Nuclei (%): 16%
  Population Tubulin-Different-Phenotype (%): 15%
  Total Cell Count: 201
[2]
  Population Apoptotic (%): 50%
  Population Fragmented Nuclei (%): 11%
  Population Healthy Nuclei (%): 83%
  Population Hoechst High Intensity Objects (%): 5%
  Population Membrane Permeable-Phenotype (%): 3%
  Population Mitochondria Different-Phenotype (%): 16%
  Population Mitotic Cells (%): 50%
  Population Normal (%): 94%
  Population Pyknosed Nuclei (%): 5%
  Population Tubulin-Different-Phenotype (%): 36%
  Total Cell Count: 60
[5]
  Population Apoptotic (%): 41%
  Population Healthy Nuclei (%): 74%
  Population Hoechst High Intensity Objects (%): 2%
  Population Membrane Permeable-Phenotype (%): 5%
  Population Mitochondria Different-Phenotype (%): 17%
  Population Mitotic Cells (%): 58%
  Population Normal (%): 97%
  Population Pyknosed Nuclei (%): 11%
  Population Tubulin-Different-Phenotype (%): 14%
  Total Cell Count: 181
[6]
  Population Apoptotic (%): 60%
  Population Fragmented Nuclei (%): 14%
  Population Healthy Nuclei (%): 64%
  Population Hoechst High Intensity Objects (%): 14%
  Population Membrane Permeable-Phenotype (%): 10%
  Population Mitochondria Different-Phenotype (%): 13%
  Population Mitotic Cells (%): 40%
  Population Normal (%): 85%
  Population Pyknosed Nuclei (%): 21%
  Population Tubulin-Different-Phenotype (%): 23%
  Total Cell Count: 38
[3]
  Population Apoptotic (%): 35%
  Population Healthy Nuclei (%): 81%
  Population Hoechst High Intensity Objects (%): 7%
  Population Membrane Permeable-Phenotype (%): 3%
  Population Mitotic Cells (%): 64%
  Population Normal (%): 92%
  Population Pyknosed Nuclei (%): 6%
  Population Tubulin-Different-Phenotype (%): 12%
  Total Cell Count: 249
[4]
  Population Apoptotic (%): 20%
  Population Fragmented Nuclei (%): 11%
  Population Healthy Nuclei (%): 79%
  Population Hoechst High Intensity Objects (%): 3%
  Population Membrane Permeable-Phenotype (%): 4%
  Population Mitochondria Different-Phenotype (%): 9%
  Population Mitotic Cells (%): 80%
  Population Normal (%): 96%
  Population Pyknosed Nuclei (%): 9%
  Population Tubulin-Different-Phenotype (%): 30%
  Total Cell Count: 62
[7]
  Population Apoptotic (%): 41%
  Population Fragmented Nuclei (%): 13%
  Population Healthy Nuclei (%): 72%
  Population Hoechst High Intensity Objects (%): 4%
  Population Membrane Permeable-Phenotype (%): 4%
  Population Mitochondria Different-Phenotype (%): 12%
  Population Mitotic Cells (%): 58%
  Population Normal (%): 95%
  Population Pyknosed Nuclei (%): 13%
  Population Tubulin-Different-Phenotype (%): 13%
  Total Cell Count: 227
[8]
  Population Apoptotic (%): 61%
  Population Fragmented Nuclei (%): 17%
  Population Healthy Nuclei (%): 61%
  Population Hoechst High Intensity Objects (%): 8%
  Population Membrane Permeable-Phenotype (%): 7%
  Population Mitochondria Different-Phenotype (%): 5%
  Population Mitotic Cells (%): 38%
  Population Normal (%): 91%
  Population Pyknosed Nuclei (%): 20%
  Population Tubulin-Different-Phenotype (%): 16%
  Total Cell Count: 56
[9]
  Population Apoptotic (%): 17%
  Population Fragmented Nuclei (%): 9%
  Population Healthy Nuclei (%): 81%
  Population Hoechst High Intensity Objects (%): 3%
  Population Membrane Permeable-Phenotype (%): 1%
  Population Mitochondria Different-Phenotype (%): 17%
  Population Mitotic Cells (%): 82%
  Population Normal (%): 96%
  Population Pyknosed Nuclei (%): 9%
  Population Tubulin-Different-Phenotype (%): 12%
  Total Cell Count: 359
[10]
  Population Apoptotic (%): 33%
  Population Fragmented Nuclei (%): 6%
  Population Healthy Nuclei (%): 89%
  Population Hoechst High Intensity Objects (%): 2%
  Population Membrane Permeable-Phenotype (%): 4%
  Population Mitochondria Different-Phenotype (%): 11%
  Population Mitotic Cells (%): 66%
  Population Normal (%): 97%
  Population Pyknosed Nuclei (%): 3%
  Population Tubulin-Different-Phenotype (%): 32%
  Total Cell Count: 95
[11]
  Population Apoptotic (%): 45%
  Population Fragmented Nuclei (%): 12%
  Population Healthy Nuclei (%): 65%
  Population Hoechst High Intensity Objects (%): 5%
  Population Membrane Permeable-Phenotype (%): 5%
  Population Mitochondria Different-Phenotype (%): 7%
  Population Mitotic Cells (%): 54%
  Population Normal (%): 94%
  Population Pyknosed Nuclei (%): 21%
  Population Tubulin-Different-Phenotype (%): 14%
  Total Cell Count: 332
[12]
  Population Apoptotic (%): 75%
  Population Fragmented Nuclei (%): 17%
  Population Healthy Nuclei (%): 66%
  Population Hoechst High Intensity Objects (%): 10%
  Population Membrane Permeable-Phenotype (%): 13%
  Population Mitochondria Different-Phenotype (%): 13%
  Population Mitotic Cells (%): 25%
  Population Normal (%): 89%
  Population Pyknosed Nuclei (%): 16%
  Population Tubulin-Different-Phenotype (%): 21%
  Total Cell Count: 80

## CNCc1ccccc1-c1csc([C@@H](C)Nc2nc(C)nc3cc(OC)c(OC)cc23)c1 [BAY-293]
[5]
  Population Apoptotic (%): 63% and 46%
  Population Healthy Nuclei (%): 36% and 80%
  Population Hoechst High Intensity Objects (%): 5% and 4%
  Population Membrane Permeable-Phenotype (%): 73% and 54%
  Population Mitochondria Different-Phenotype (%): 88% and 36%
  Population Mitotic Cells (%): 36% and 53%
  Population Normal (%): 94% and 95%
  Population Tubulin-Different-Phenotype (%): 100% and 98%
[6]
  Population Apoptotic (%): 54% and 52%
  Population Fragmented Nuclei (%): 9% and 17%
  Population Healthy Nuclei (%): 72% and 52%
  Population Hoechst High Intensity Objects (%): 14% and 16%
  Population Membrane Permeable-Phenotype (%): 46% and 75%
  Population Mitochondria Different-Phenotype (%): 56% and 97%
  Population Mitotic Cells (%): 45% and 47%
  Population Normal (%): 85% and 83%
  Population Pyknosed Nuclei (%): 17% and 30%
  Population Tubulin-Different-Phenotype (%): 97%
[7]
  Population Apoptotic (%): 91%
  Population Fragmented Nuclei (%): 19% and 7%
  Population Hoechst High Intensity Objects (%): 19% and 7%
  Population Membrane Permeable-Phenotype (%): 100% and 52%
  Population Mitochondria Different-Phenotype (%): 100% and 64%
  Population Mitotic Cells (%): 8%
  Population Normal (%): 80% and 92%
  Population Pyknosed Nuclei (%): 66% and 27%
  Population Tubulin-Different-Phenotype (%): 100% and 97%
[8]
  Population Apoptotic (%): 84% and 45%
  Population Fragmented Nuclei (%): 25% and 10%
  Population Healthy Nuclei (%): 30% and 60%
  Population Hoechst High Intensity Objects (%): 10% and 8%
  Population Membrane Permeable-Phenotype (%): 91% and 43%
  Population Mitochondria Different-Phenotype (%): 95% and 72%
  Population Normal (%): 89% and 91%
  Population Pyknosed Nuclei (%): 44% and 28%
  Population Tubulin-Different-Phenotype (%): 95% and 96%
